Results published in ChEMBL document CHEMBL1124643 (J Med Chem, 1989).
pIC50: −log10 of the molar value.

Target: T1, Phosphodiesterase 1 (Bos taurus, UniProt Q01061+P14100)
Assay: Inhibitory activity against phosphodiesterase was determined in vitro using bovine aorta, at 1 uM cGMP in the presence of calcium (10 uM) and calmodulin (15 nM)
Format: protein assay
How it was run: (§1)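 Calmodulin-dependent PDE peak taken from DEAE-trisacryl gradient fractions of a 105000g vascular smooth muscle supernatant. Assayed with 1 μM cGMP substrate, CaCl2 and excess bovine brain calmodulin, keeping hydrolysis ≤15%. Drugs in DMSO or DMF, final solvent ≤1%. IC50 from linear regression of % activity vs log concentration, using at least six points. Mean ± SEM of three separate enzyme preparations.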

| Compound | IC50 |
| --- | --- |
| O=C1CC(c2ccccc2)CN1 (centres undefined) | > 0.001 M |
| COc1ccc(C2CNC(=O)C2)cc1OC1CCCC1 (centres undefined) [ROLIPRAM] | 2700 µM |
| COc1ccc(C2CNC(=O)C2)cc1OCCCC(=O)N(C)C1CCCCC1 (centres undefined) | > 0.001 M |
| CCCCOc1cc(CC2CNC(=O)N2)ccc1OC (centres undefined) [RO-201724] | 940 µM |
| COc1ccc(C2CNC(=O)C2C)cc1OC (centres undefined) | > 0.001 M |

Other lines, results leading:

| IC50 | Compound |
| --- | --- |
| > 0.001 M | COc1ccc(C2CNC(=O)C2)cc1OCCCC(=O)O (centres undefined) |
| > 0.001 M | CCCCOc1cccc(C2CNC(=O)C2)c1 (centres undefined) |
| > 0.001 M | C#CCOc1cc(C2CNC(=O)C2)ccc1OC (centres undefined) |
| > 0.001 M | COc1ccc(C2CNC(=O)C2)cc1O (centres undefined) |
| > 0.001 M | CCCCOc1ccc(C2CNC(=O)C2)cc1OC (centres undefined) |
| > 0.001 M | CCOC(=O)CCCOc1cc(C2CNC(=O)C2)ccc1OC (centres undefined) |
| > 0.001 M | CCC(C)COc1cc(C2CNC(=O)C2)ccc1OC (centres undefined) |
| > 0.001 M | COc1ccc(C2CNC(=O)C2)cc1OCc1ccccc1 (centres undefined) |
| > 0.001 M | CCCCNC(=O)CCCOc1cc(C2CNC(=O)C2)ccc1OC (centres undefined) |
| > 0.001 M | CCCCOc1cc(C2CNC(=O)C2)ccc1OC (centres undefined) |
| > 0.001 M | COc1ccc(C2CNC(=O)C2)cc1OC (centres undefined) |
| > 0.001 M | C=C(C)COc1cc(C2CNC(=O)C2)ccc1OC (centres undefined) |
| > 0.001 M | COc1ccc(C2CNC(=O)C2)cc1OCC(C)C (centres undefined) |

Target: T1, Phosphodiesterase 1
Assay: Inhibition of phosphodiesterase from bovine aorta with 1 uM cGMP calcium (10 uM) and calmodulin (15 nM) (insignificant)
Format: protein assay
How it was run: as §1

| Compound | IC50 [M] |
| --- | --- |
| COc1ccc(C2CC(=O)N(C(=O)c3ccccc3)C2)cc1OC (centres undefined) | > 0.001 |
| COc1cc2c(cc1OC)[C@@H]1CNC(=O)[C@H]1CC2 | > 0.001 |

System: not listed separately
Assay: Inhibition of phosphodiesterase from bovine aorta with 1 uM cGMP calcium (10 uM) and calmodulin (15 nM)
Set-up: species or system Bos taurus
How it was run: as §1

| Compound | pIC50 |
| --- | --- |
| COc1cc2c(cc1OC)-c1c/c(=N\c3c(C)cc(C)cc3C)n(C)c(=O)n1CC2 [TREQUINSIN] | 4.89 |
| COc1ccc(C2CC(=O)N(c3ccccc3)C2)cc1OC (centres undefined) | 3.64 |

Target: T1, Phosphodiesterase 1
Assay: Inhibitory activity against […] phosphodiesterase was determined in vitro using bovine aorta, at 1 uM cGMP in the presence of calcium (10 uM) and calmodulin (15 nM); Compound is insignificant.
Format: protein assay

| Compound | IC50 [M] |
| --- | --- |
| COc1cc2c(cc1OC)[C@@H]1CNC(=O)[C@@H]1CC2 | > 0.001 |
| COc1ccc(C2CC(=O)N(Cc3ccccc3)C2)cc1OC (centres undefined) | > 0.001 |
| CCOC(=O)C1C(=O)NCC1c1ccc(OC)c(OC)c1 (centres undefined) | > 0.001 |
| COc1ccc(C2CC(=O)N(C)C2)cc1OC (centres undefined) | > 0.001 |
| COc1ccc(C2CC(=O)N(C(C)=O)C2)cc1OC (centres undefined) | > 0.001 |
| COc1ccc(C2CNC(=O)C2C(=O)O)cc1OC (centres undefined) | > 0.001 |
| COc1ccc(C2CCNC2)cc1OC.O=C(O)C(=O)O (centres undefined) | > 0.001 |
| COc1cc2c(cc1OC)[C@H]1CC(=O)NC1C2 (some centres undefined) | > 0.001 |

Further lines, results first:

| IC50 [M] | Compound |
| --- | --- |
| > 0.001 | CCCCOc1ccc(C2CNC(=O)C2)cc1 (centres undefined) |
| > 0.001 | CCCCOc1cc(C2CN=C(S)C2)ccc1OC (centres undefined) |

Target: T2, cGMP-specific 3',5'-cyclic phosphodiesterase (Bos taurus, UniProt Q28156)
Assay: Inhibition of cGMP-PDE phosphodiesterase from bovine aorta using 1 uM cGMP
How it was run: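 Enzyme from the 105000g supernatant, separated on DEAE-trisacryl with a 0–0.4 NaCl gradient; the cGMP-PDE peak was dialysed and stored at −80 °C. Assayed without calcium, with EGTA, at 1 μM cGMP, keeping hydrolysis ≤15%. Drugs were in DMSO or DMF, ≤1% final.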

| Compound | pIC50 |
| --- | --- |
| COc1cc2c(cc1OC)-c1c/c(=N\c3c(C)cc(C)cc3C)n(C)c(=O)n1CC2 [TREQUINSIN] | 5.30 |
| O=C1CC(c2ccccc2)CN1 (centres undefined) | < 3.00 |
| COc1ccc(C2CC(=O)N(C(C)=O)C2)cc1OC (centres undefined) | < 3.00 |

More lines, now with the values ahead:

| pIC50 | Compound |
| --- | --- |
| < 3.00 | CCCCOc1cccc(C2CNC(=O)C2)c1 (centres undefined) |
| 3.71 | CCCCOc1cc(C2CN=C(S)C2)ccc1OC (centres undefined) |

Target: T2, cGMP-specific 3',5'-cyclic phosphodiesterase
Assay: Inhibitory activity against phosphodiesterase was determined in vitro using bovine aorta, at 1 uM cGMP for cGMP-PDE.

| Compound | pIC50 |
| --- | --- |
| COc1ccc(C2CNC(=O)C2)cc1OCCCC(=O)N(C)C1CCCCC1 (centres undefined) | < 3.00 |
| CCCCOc1cc(CC2CNC(=O)N2)ccc1OC (centres undefined) [RO-201724] | 3.42 |
| COc1ccc(C2CNC(=O)C2C)cc1OC (centres undefined) | < 3.00 |

The next lines start with the values.

| pIC50 | Compound |
| --- | --- |
| < 3.00 | COc1ccc(C2CNC(=O)C2)cc1OCCCC(=O)O (centres undefined) |
| < 3.00 | C#CCOc1cc(C2CNC(=O)C2)ccc1OC (centres undefined) |
| < 3.00 | COc1ccc(C2CNC(=O)C2)cc1O (centres undefined) |
| < 3.00 | CCCCOc1ccc(C2CNC(=O)C2)cc1OC (centres undefined) |
| < 3.00 | CCOC(=O)CCCOc1cc(C2CNC(=O)C2)ccc1OC (centres undefined) |
| 3.70 | CCC(C)COc1cc(C2CNC(=O)C2)ccc1OC (centres undefined) |
| 3.76 | COc1ccc(C2CNC(=O)C2)cc1OCc1ccccc1 (centres undefined) |
| < 3.00 | CCCCNC(=O)CCCOc1cc(C2CNC(=O)C2)ccc1OC (centres undefined) |
| < 3.00 | CCCCOc1cc(C2CNC(=O)C2)ccc1OC (centres undefined) |
| < 3.00 | COc1ccc(C2CNC(=O)C2)cc1OC (centres undefined) |
| < 3.00 | C=C(C)COc1cc(C2CNC(=O)C2)ccc1OC (centres undefined) |
| < 3.00 | COc1ccc(C2CNC(=O)C2)cc1OCC(C)C (centres undefined) |

Target: T2, cGMP-specific 3',5'-cyclic phosphodiesterase
Assay: Inhibition of cGMP-PDE phosphodiesterase from bovine aorta using 1 uM cGMP (insignificant)

| Compound | pIC50 |
| --- | --- |
| COc1ccc(C2CC(=O)N(C(=O)c3ccccc3)C2)cc1OC (centres undefined) | < 3.00 |
| COc1cc2c(cc1OC)[C@@H]1CNC(=O)[C@H]1CC2 | < 3.00 |
| COc1ccc(C2CC(=O)N(c3ccccc3)C2)cc1OC (centres undefined) | < 3.00 |

Target: T2, cGMP-specific 3',5'-cyclic phosphodiesterase
Assay: Inhibitory activity against phosphodiesterase was determined in vitro using bovine aorta, at 1 uM cGMP for cGMP-PDE;Compound is insignificant.

| Compound | pIC50 |
| --- | --- |
| COc1cc2c(cc1OC)[C@@H]1CNC(=O)[C@@H]1CC2 | < 3.00 |
| CCCCOc1ccc(C2CNC(=O)C2)cc1 (centres undefined) | < 3.00 |
| COc1ccc(C2CC(=O)N(Cc3ccccc3)C2)cc1OC (centres undefined) | < 3.00 |
| CCOC(=O)C1C(=O)NCC1c1ccc(OC)c(OC)c1 (centres undefined) | < 3.00 |
| COc1ccc(C2CC(=O)N(C)C2)cc1OC (centres undefined) | < 3.00 |
| COc1ccc(C2CNC(=O)C2C(=O)O)cc1OC (centres undefined) | < 3.00 |
| COc1ccc(C2CCNC2)cc1OC.O=C(O)C(=O)O (centres undefined) | < 3.00 |
| COc1cc2c(cc1OC)[C@H]1CC(=O)NC1C2 (some centres undefined) | < 3.00 |

Target: cAMP phosphodiesterase (Bos taurus)
Assay: Inhibition of cAMP-PDE phosphodiesterase from bovine aorta using 1 uM cAMP (insignificant)

| Compound | IC50 [M] |
| --- | --- |
| CCCCOc1ccc(C2CNC(=O)C2)cc1 (centres undefined) | > 0.001 |
| COc1ccc(C2CCNC2)cc1OC.O=C(O)C(=O)O (centres undefined) | > 0.001 |

Target: cAMP phosphodiesterase (Bos taurus)
Assay: Inhibitory activity against phosphodiesterase was determined in vitro using bovine aorta, at 1 uM cAMP for cAMP-PDE.

| Compound | IC50 |
| --- | --- |
| COc1ccc(C2CNC(=O)C2)cc1OCCCC(=O)N(C)C1CCCCC1 (centres undefined) | 34 µM |
| COc1ccc(C2CNC(=O)C2C)cc1OC (centres undefined) | 22 µM |

The next lines start with the values.

| IC50 | Compound |
| --- | --- |
| 400 µM | COc1ccc(C2CNC(=O)C2)cc1OCCCC(=O)O (centres undefined) |
| > 0.001 M | CCCCOc1cccc(C2CNC(=O)C2)c1 (centres undefined) |
| > 0.001 M | COc1ccc(C2CNC(=O)C2)cc1O (centres undefined) |
| > 0.001 M | CCCCOc1ccc(C2CNC(=O)C2)cc1OC (centres undefined) |
| 30 µM | CCOC(=O)CCCOc1cc(C2CNC(=O)C2)ccc1OC (centres undefined) |
| 96 µM | COc1ccc(C2CNC(=O)C2)cc1OCc1ccccc1 (centres undefined) |
| 16 µM | CCCCNC(=O)CCCOc1cc(C2CNC(=O)C2)ccc1OC (centres undefined) |
| 13 µM | CCCCOc1cc(C2CNC(=O)C2)ccc1OC (centres undefined) |
| 24 µM | C=C(C)COc1cc(C2CNC(=O)C2)ccc1OC (centres undefined) |
| 18 µM | COc1ccc(C2CNC(=O)C2)cc1OCC(C)C (centres undefined) |

Target: cAMP phosphodiesterase (Bos taurus)
Assay: as above
Remark: another data set of the same source

| Compound | IC50 [µM] |
| --- | --- |
| COc1ccc(C2CC(=O)N(C(=O)c3ccccc3)C2)cc1OC (centres undefined) | 58 |
| COc1cc2c(cc1OC)[C@@H]1CNC(=O)[C@@H]1CC2 | 220 |
| COc1cc2c(cc1OC)[C@@H]1CNC(=O)[C@H]1CC2 | 138 |
| CCCCOc1cc(C2CN=C(S)C2)ccc1OC (centres undefined) | 500 |
| CCOC(=O)C1C(=O)NCC1c1ccc(OC)c(OC)c1 (centres undefined) | 21 |
| COc1ccc(C2CC(=O)N(C(C)=O)C2)cc1OC (centres undefined) | 25 |
| COc1cc2c(cc1OC)[C@H]1CC(=O)NC1C2 (some centres undefined) | 800 |
